Laboratory results as given in ChEMBL document CHEMBL3124924, “Bifunctional ethyl 2-amino-4-methylthiazole-5-carboxylate derivatives: synthesis and in vitro biological evaluation as antimicrobial and anticancer agents” (2014).
Values after ≈ are worked out from the molar mass of the structure shown.

Tests used:
Type in all cases: functional
Escherichia coli [1] = experiment: Antibacterial activity against Escherichia coli ATCC 25922 assessed as growth inhibition at 1 mg/mL after 24 hrs by agar-cup diffusion method; settings: ATCC 25922, 24 h, read-out: DIZ
Procedure, shortened: (§1)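 Agar-cup diffusion: 1 mL of 6 h broth culture seeded per 100 mL molten sterile agar at 45 °C and poured into plates. 8 mm cups cut, each filled with 0.1 mL of 1 mg/mL test solution. Incubated 37 °C for 24 h, 48 h for C. albicans. DMSO control per organism. Inhibition zone diameter in mm, mean of three measurements.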

Bacillus spizizenii [2] = experiment: Antibacterial activity against Bacillus subtilis ATCC 6633 assessed as growth inhibition at 1 mg/mL after 24 hrs by agar-cup diffusion method; settings: ATCC 6633, 24 h, read-out: DIZ; procedure, shortened: as §1
U-251 = experiment: Cytotoxicity against human U251 cells assessed as growth inhibition at 10 uM after 48 hrs by SRB assay; settings: U-251, 48 h, read-out: GI
Procedure, shortened: (§2)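 NCI-60 one-dose primary screen run by the NCI Drug Evaluation Branch across the full 60-line panel. Single high-dose treatment with 48 h continuous drug exposure. Cell growth estimated by sulforhodamine B protein staining. Results given as percent growth of treated cells and expressed as percentage growth inhibition.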

SNB-75 = experiment: Cytotoxicity against human SNB75 cells assessed as growth inhibition at 10 uM after 48 hrs by SRB assay; settings: SNB-75, 48 h, read-out: GI; procedure, shortened: as §2
SF-268 = experiment: Cytotoxicity against human SF268 cells assessed as growth inhibition at 10 uM after 48 hrs by SRB assay; settings: SF-268, 48 h, read-out: GI; procedure, shortened: as §2
PC-3 = experiment: Cytotoxicity against human PC3 cells assessed as growth inhibition at 10 uM after 48 hrs by SRB assay; settings: PC-3, 48 h, read-out: GI; procedure, shortened: as §2
UACC-62 = experiment: Cytotoxicity against human UACC62 cells assessed as growth inhibition at 10 uM after 48 hrs by SRB assay; settings: UACC-62, 48 h, read-out: GI; procedure, shortened: as §2
SK-MEL-5 = experiment: Cytotoxicity against human SK-MEL-5 cells assessed as growth inhibition at 10 uM after 48 hrs by SRB assay; settings: SK-MEL-5, 48 h, read-out: GI; procedure, shortened: as §2
SK-MEL-2 = experiment: Cytotoxicity against human SK-MEL-2 cells assessed as growth inhibition at 10 uM after 48 hrs by SRB assay; settings: SK-MEL-2, 48 h, read-out: GI; procedure, shortened: as §2
[3] = Cytotoxicity against human UO31 cells assessed as growth inhibition at 10 uM after 48 hrs by SRB assay; settings: UO-31, 48 h, read-out: GI; procedure, shortened: as §2
A498 = experiment: Cytotoxicity against human A498 cells assessed as growth inhibition at 10 uM after 48 hrs by SRB assay; settings: A498, 48 h, read-out: GI; procedure, shortened: as §2
RPMI-8226 = experiment: Cytotoxicity against human RPMI8226 cells assessed as growth inhibition at 10 uM after 48 hrs by SRB assay; settings: RPMI-8226, 48 h, read-out: GI; procedure, shortened: as §2
CCRF-CEM = experiment: Cytotoxicity against human CCRF-CEM cells assessed as growth inhibition at 10 uM after 48 hrs by SRB assay; settings: read-out: GI; procedure, shortened: as §2
T47D = experiment: Cytotoxicity against human T47D cells assessed as growth inhibition at 10 uM after 48 hrs by SRB assay; settings: read-out: GI; procedure, shortened: as §2
MDA-MB-468 = experiment: Cytotoxicity against human MDA-MB-468 cells assessed as growth inhibition at 10 uM after 48 hrs by SRB assay; settings: MDA-MB-468, 48 h, read-out: GI; procedure, shortened: as §2
[4] = Cytotoxicity against human NCI-ADR-RES cells assessed as growth inhibition at 10 uM after 48 hrs by SRB assay; settings: read-out: GI; procedure, shortened: as §2
MCF7 = experiment: Cytotoxicity against human MCF7 cells assessed as growth inhibition at 10 uM after 48 hrs by SRB assay; settings: MCF7, 48 h, read-out: GI; procedure, shortened: as §2
[5] = Cytotoxicity against human Hs578T cells assessed as growth inhibition at 10 uM after 48 hrs by SRB assay; settings: Hs-578T, read-out: GI; procedure, shortened: as §2
SW-620 = experiment: Cytotoxicity against human SW620 cells assessed as growth inhibition at 10 uM after 48 hrs by SRB assay; settings: SW-620, 48 h, read-out: GI; procedure, shortened: as §2
HT-29 = experiment: Cytotoxicity against human HT-29 cells assessed as growth inhibition at 10 uM after 48 hrs by SRB assay; settings: HT-29, 48 h, read-out: GI; procedure, shortened: as §2
HCT-15 = experiment: Cytotoxicity against human HCT15 cells assessed as growth inhibition at 10 uM after 48 hrs by SRB assay; settings: HCT-15, 48 h, read-out: GI; procedure, shortened: as §2
HCT-116 = experiment: Cytotoxicity against human HCT116 cells assessed as growth inhibition at 10 uM after 48 hrs by SRB assay; settings: HCT-116, 48 h, read-out: GI; procedure, shortened: as §2
NCI-H522 = experiment: Cytotoxicity against human NCI-H522 cells assessed as growth inhibition at 10 uM after 48 hrs by SRB assay; settings: NCI-H522, 48 h, read-out: GI; procedure, shortened: as §2
NCI-H322M = experiment: Cytotoxicity against human NCI-H322M cells assessed as growth inhibition at 10 uM after 48 hrs by SRB assay; settings: read-out: GI; procedure, shortened: as §2
HOP-92 = experiment: Cytotoxicity against human HOP92 cells assessed as growth inhibition at 10 uM after 48 hrs by SRB assay; settings: HOP-92, 48 h, read-out: GI; procedure, shortened: as §2
Escherichia coli [6] = experiment: Bactericidal activity against Escherichia coli ATCC 25922 after 18 hrs; settings: ATCC 25922, 18 h
Procedure, shortened: (§3)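 Continuation of the broth-dilution MIC test. A loopful from each tube without visible growth spread on a quarter of a Mueller-Hinton agar plate and incubated 18 h. Lowest concentration giving no growth on subculture taken as the MBC.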

Escherichia coli [7] = experiment: Antibacterial activity against Escherichia coli ATCC 25922 assessed as growth inhibition after 48 hrs by two-fold serial dilution assay; settings: ATCC 25922, 48 h
Procedure, shortened: (§4)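 Twofold serial broth dilution run on compounds giving inhibition zones of 13 mm or more. Organisms pre-grown in suitable broth at 37 °C, 24 h for bacteria and 48 h for fungi. Dilution series 200, 100, 50, 25, 12.5, 6.25. Each 5 mL tube inoculated with 0.1 mL and incubated 37 °C for 48 h. Tubes scored for presence or absence of growth.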

Bacillus spizizenii [8] = experiment: Bactericidal activity against Bacillus subtilis ATCC 6633 after 18 hrs; settings: ATCC 6633, 18 h; procedure, shortened: as §3
Bacillus spizizenii [9] = experiment: Antibacterial activity against Bacillus subtilis ATCC 6633 assessed as growth inhibition after 48 hrs by two-fold serial dilution assay; settings: ATCC 6633, 48 h; procedure, shortened: as §4
Staphylococcus aureus [10] = experiment: Bactericidal activity against Staphylococcus aureus ATCC 6538 after 18 hrs; settings: ATCC 6538, 18 h; procedure, shortened: as §3
Staphylococcus aureus [11] = experiment: Antibacterial activity against Staphylococcus aureus ATCC 6538 assessed as growth inhibition after 48 hrs by two-fold serial dilution assay; settings: ATCC 6538, 48 h; procedure, shortened: as §4
Pseudomonas aeruginosa [12] = experiment: Bactericidal activity against Pseudomonas aeruginosa ATCC 27853 after 18 hrs; settings: ATCC 27853, 18 h; procedure, shortened: as §3
Pseudomonas aeruginosa [13] = experiment: Antibacterial activity against Pseudomonas aeruginosa ATCC 27853 assessed as growth inhibition after 48 hrs by two-fold serial dilution assay; settings: ATCC 27853, 48 h; procedure, shortened: as §4

SMILES | zone of inhibition at 1000 µg/mL (Escherichia coli [1]) | zone of inhibition at 1000 µg/mL (Bacillus spizizenii [2]) | inhibition of growth at 10 µM (U-251) | inhibition of growth at 10 µM (SNB-75) | inhibition of growth at 10 µM (SF-268) | inhibition of growth at 10 µM (PC-3) | inhibition of growth at 10 µM (UACC-62) | inhibition of growth at 10 µM (SK-MEL-5) | inhibition of growth at 10 µM (SK-MEL-2) | inhibition of growth at 10 µM [3] | inhibition of growth at 10 µM (A498) | inhibition of growth at 10 µM (RPMI-8226) | inhibition of growth at 10 µM (CCRF-CEM) | inhibition of growth at 10 µM (T47D) | inhibition of growth at 10 µM (MDA-MB-468) | inhibition of growth at 10 µM [4] | inhibition of growth at 10 µM (MCF7) | inhibition of growth at 10 µM [5] | inhibition of growth at 10 µM (SW-620) | inhibition of growth at 10 µM (HT-29) | other results
CCOC(=O)c1sc(NC(=O)NC2CCCCC2)nc1C | > 13 mm | > 13 mm | < 10% | < 10% | 12.6% | < 10% | 26% | 8.95% | 64.1% | 10.6% | 15.3% | 4.13% | 6.76% | 4.11% | < 10% | 8.96% | 12.7% | 8.4% | 7.5% | 15.5% | inhibition of growth at 10 µM (HCT-15): 14.3%; inhibition of growth at 10 µM (HCT-116): 14.2%; inhibition of growth at 10 µM (NCI-H522): < 10%; inhibition of growth at 10 µM (NCI-H322M): < 10%; inhibition of growth at 10 µM (HOP-92): 53.9%; MBC (Escherichia coli [6]): 100 µg/mL (≈ 321 µM); MIC (Escherichia coli [7]): 50 µg/mL (≈ 161 µM); MBC (Bacillus spizizenii [8]): 100 µg/mL (≈ 321 µM); MIC (Bacillus spizizenii [9]): 100 µg/mL (≈ 321 µM); MBC (Staphylococcus aureus [10]): 50 µg/mL (≈ 161 µM); MIC (Staphylococcus aureus [11]): 50 µg/mL (≈ 161 µM)
Cc1nc(NC(=O)Nc2ccccc2)sc1C(=O)NN | > 13 mm | > 13 mm | < 10% | < 10% | < 10% | < 10% | 11.9% | 2.35% | 37.8% | 28% | 3.17% | < 10% | < 10% | < 10% | < 10% | 6.43% | 2.96% | 2.83% | < 10% | < 10% | inhibition of growth at 10 µM (HCT-15): 9.63%; inhibition of growth at 10 µM (HCT-116): 10.5%; inhibition of growth at 10 µM (NCI-H522): 63.4%; inhibition of growth at 10 µM (NCI-H322M): 22%; inhibition of growth at 10 µM (HOP-92): < 10%; MBC (Pseudomonas aeruginosa [12]): 100 µg/mL (≈ 343 µM); MIC (Pseudomonas aeruginosa [13]): 50 µg/mL (≈ 172 µM); MBC (Escherichia coli [6]): 12.5 µg/mL (≈ 42.9 µM); MIC (Escherichia coli [7]): 12.5 µg/mL (≈ 42.9 µM); MBC (Bacillus spizizenii [8]): 25 µg/mL (≈ 85.8 µM); MIC (Bacillus spizizenii [9]): 25 µg/mL (≈ 85.8 µM); MBC (Staphylococcus aureus [10]): 12.5 µg/mL (≈ 42.9 µM); MIC (Staphylococcus aureus [11]): 12.5 µg/mL (≈ 42.9 µM)
Cc1nc(N)sc1C(=O)Nc1ccc(F)cc1 | > 13 mm | > 13 mm | 5.77% | 5.4% | < 10% | < 10% | 3.24% | 6.65% | 67.3% | 11.8% | 3.67% | < 10% | < 10% | < 10% | 9.63% | 2.36% | 2.21% | 14.2% | < 10% | < 10% | inhibition of growth at 10 µM (HCT-15): < 10%; inhibition of growth at 10 µM (HCT-116): < 10%; inhibition of growth at 10 µM (NCI-H522): 9.55%; inhibition of growth at 10 µM (NCI-H322M): 2.56%; inhibition of growth at 10 µM (HOP-92): < 10%; MBC (Escherichia coli [6]): 100 µg/mL (≈ 398 µM); MIC (Escherichia coli [7]): 50 µg/mL (≈ 199 µM); MBC (Bacillus spizizenii [8]): 50 µg/mL (≈ 199 µM); MIC (Bacillus spizizenii [9]): 25 µg/mL (≈ 99.5 µM); MBC (Staphylococcus aureus [10]): 25 µg/mL (≈ 99.5 µM); MIC (Staphylococcus aureus [11]): 12.5 µg/mL (≈ 49.7 µM)
